Results published in article PMC7357868 (ACS chemical biology, 2019).

What was measured:
hpol κ [1] = molecular target: T1, hpol κ (Homo sapiens, UniProt Q9UBT6); assay: HPG chemical footprinting with LC-MS; settings: 10 μM hpol κ, IAG-10 20 and 100 μM, 500 μM HPG
T1 sequence (Q9UBT6 19-526): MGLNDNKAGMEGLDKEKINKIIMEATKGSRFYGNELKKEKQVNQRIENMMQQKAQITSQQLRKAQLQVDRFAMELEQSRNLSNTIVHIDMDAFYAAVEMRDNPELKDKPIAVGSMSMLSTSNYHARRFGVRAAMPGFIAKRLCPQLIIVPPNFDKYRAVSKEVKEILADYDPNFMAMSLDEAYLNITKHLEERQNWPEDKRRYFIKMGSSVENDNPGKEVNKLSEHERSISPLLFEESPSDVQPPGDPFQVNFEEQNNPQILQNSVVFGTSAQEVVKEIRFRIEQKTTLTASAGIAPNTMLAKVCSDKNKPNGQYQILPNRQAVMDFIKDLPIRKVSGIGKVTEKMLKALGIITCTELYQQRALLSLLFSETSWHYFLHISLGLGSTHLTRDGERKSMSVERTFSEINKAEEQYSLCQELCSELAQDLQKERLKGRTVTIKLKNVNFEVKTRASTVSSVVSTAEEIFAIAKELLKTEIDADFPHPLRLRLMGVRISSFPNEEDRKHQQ

[2] = system: hpol κ-deficient HAP-1 cells; assay: Alkaline comet assay; assay type: cell-based, human
Method in brief: (§1)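 100 000 HAP-1 cells per well, test compound 0.5 μM alone or with alkylating agent (100 μM), 1 h; DMSO control. Cells embedded in low-melting agarose (200–300 per well), lysed 1 h, alkaline unwinding (200 mM NaOH, 1 mM EDTA) 20 min RT, electrophoresis 21 V, 30 min, 4 °C, SYBR Gold stain. Read-out is % DNA in tail per cell; ≥20 cells per replicate, three biological replicates, mean ±SD.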

hpol κ [3] = molecular target: T1, hpol κ; assay: Gel-based primer extension assay; assay type: biochemical; settings: 10 μM IAG-10, 1 nM hpol κ
[4] = system: hpol κ-proficient HAP-1 cells; assay: supF mutagenesis assay; assay type: cell-based, human; settings: 1 μM IAG-10, 24 h
Method in brief: (§2)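 HAP-1 cells at ~80% confluency (IMDM, 10% FBS) lipofected for 24 h with pSP189 supF plasmid (10 μg per 10 cm dish), ±1 μM test compound. Plasmid was unmodified or pretreated with 100 mM MMS (HEPES pH 7.5, RT, 1 h). Recovered plasmid DpnI-digested, electroporated into E. coli MBM7070, plated on ampicillin/IPTG/X-gal. Mutation frequency = white/(blue + white); ≥10 000 colonies per condition; biological triplicate, mean ±SD.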

[5] = system: hpol κ-proficient HAP-1 cells; assay: Alkaline comet assay; assay type: cell-based, human
Method in brief: as §1

hpol κ [6] = molecular target: T1, hpol κ; assay: TAMRA strand-displacement fluorescence assay of DNA polymerase activity; assay type: biochemical
hRev1 = molecular target: T2, hRev1 (Homo sapiens, UniProt Q9UBZ9); assay: Gel-based primer extension assay; assay type: biochemical; settings: 10 μM IAG-10, 10 nM hRev1
T2 sequence (Q9UBZ9 330-833): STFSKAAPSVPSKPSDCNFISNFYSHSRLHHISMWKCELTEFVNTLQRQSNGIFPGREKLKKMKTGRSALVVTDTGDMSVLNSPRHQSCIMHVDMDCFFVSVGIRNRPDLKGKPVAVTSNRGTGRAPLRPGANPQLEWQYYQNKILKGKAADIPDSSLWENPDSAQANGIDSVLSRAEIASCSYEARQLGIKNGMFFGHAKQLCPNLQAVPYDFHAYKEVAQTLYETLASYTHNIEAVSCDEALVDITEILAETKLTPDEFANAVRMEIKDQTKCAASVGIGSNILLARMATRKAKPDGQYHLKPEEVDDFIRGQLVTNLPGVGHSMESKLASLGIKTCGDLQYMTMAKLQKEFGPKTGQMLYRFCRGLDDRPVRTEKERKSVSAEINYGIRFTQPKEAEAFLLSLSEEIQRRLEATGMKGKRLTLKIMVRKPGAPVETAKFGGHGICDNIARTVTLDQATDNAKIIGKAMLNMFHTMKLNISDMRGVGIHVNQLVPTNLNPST

hpol ι = molecular target: T3, hpol ι (Homo sapiens, UniProt Q9UNA4); assay: Gel-based primer extension assay; assay type: biochemical; settings: 10 μM IAG-10, 10 nM hpol ι
T3 sequence (Q9UNA4 1-446): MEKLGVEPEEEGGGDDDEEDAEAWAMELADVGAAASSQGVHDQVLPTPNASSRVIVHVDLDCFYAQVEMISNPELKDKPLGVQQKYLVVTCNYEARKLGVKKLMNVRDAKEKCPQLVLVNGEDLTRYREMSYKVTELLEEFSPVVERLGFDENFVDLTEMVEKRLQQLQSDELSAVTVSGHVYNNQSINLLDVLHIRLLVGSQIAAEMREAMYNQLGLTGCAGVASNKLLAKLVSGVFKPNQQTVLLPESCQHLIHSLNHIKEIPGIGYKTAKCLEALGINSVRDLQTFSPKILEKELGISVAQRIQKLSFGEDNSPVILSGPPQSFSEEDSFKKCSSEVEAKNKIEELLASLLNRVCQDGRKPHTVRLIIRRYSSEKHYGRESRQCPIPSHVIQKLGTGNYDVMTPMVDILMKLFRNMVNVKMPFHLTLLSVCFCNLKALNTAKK

[7] = system: hpol κ-deficient HAP-1 cells; assay: supF mutagenesis assay; assay type: cell-based, human; settings: 1 μM IAG-10, 24 h
Method in brief: as §2

[8] = molecular target: DNA pol I from Mycobacterium tuberculosis (Tb pol I) (Mycobacterium tuberculosis, UniProt P9WNU5); assay: TAMRA strand-displacement selectivity assay, A-family pol; assay type: biochemical; settings: 10 μM IAG-10, 10 nM Tb pol I
[9] = system: hpol κ-proficient HAP-1 cells; assay: Clonogenic survival assay; assay type: cell-based, human
[10] = 100 μM TMZ + 0.5 μM IAG-10, compared with TMZ alone

DNA pol I from Mycobacterium tuberculosis (Tb pol I), sequence (P9WNU5 whole entry): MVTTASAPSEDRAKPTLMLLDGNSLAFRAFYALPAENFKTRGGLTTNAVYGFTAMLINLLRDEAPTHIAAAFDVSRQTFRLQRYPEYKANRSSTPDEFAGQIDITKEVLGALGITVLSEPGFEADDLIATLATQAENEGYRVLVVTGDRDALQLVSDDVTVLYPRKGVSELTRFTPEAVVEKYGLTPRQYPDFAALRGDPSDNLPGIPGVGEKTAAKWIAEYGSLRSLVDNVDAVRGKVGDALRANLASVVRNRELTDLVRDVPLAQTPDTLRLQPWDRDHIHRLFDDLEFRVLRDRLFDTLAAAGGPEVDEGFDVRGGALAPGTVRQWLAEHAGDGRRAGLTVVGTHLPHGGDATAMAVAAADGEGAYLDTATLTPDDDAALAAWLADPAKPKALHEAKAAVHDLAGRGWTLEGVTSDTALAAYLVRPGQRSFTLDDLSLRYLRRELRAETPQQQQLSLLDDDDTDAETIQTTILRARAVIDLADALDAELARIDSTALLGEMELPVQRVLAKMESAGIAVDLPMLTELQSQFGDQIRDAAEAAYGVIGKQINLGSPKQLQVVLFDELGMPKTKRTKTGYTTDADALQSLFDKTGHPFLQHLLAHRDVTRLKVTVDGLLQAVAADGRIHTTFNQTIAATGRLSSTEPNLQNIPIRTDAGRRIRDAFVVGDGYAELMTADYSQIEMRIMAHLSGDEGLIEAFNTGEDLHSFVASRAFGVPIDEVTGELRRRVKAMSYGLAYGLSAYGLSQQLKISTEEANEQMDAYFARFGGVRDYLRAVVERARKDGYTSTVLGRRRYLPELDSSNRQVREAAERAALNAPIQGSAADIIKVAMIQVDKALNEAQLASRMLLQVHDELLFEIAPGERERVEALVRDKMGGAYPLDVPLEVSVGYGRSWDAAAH

Cl.[H]/N=C(\N)NN=Cc1cn(C(=O)c2cccc3ccccc23)c2ccc(Cl)cc12 [IAG-10, (E)-2-((1-(1-naphthoyl)-5-chloro-1H-indol-3-yl)-methylene)hydrazine-1-carboximidamide hydrochloride]
change in the fraction of HPG-modified peptides containing Arg48 (hpol κ [1]): large increase
decrease in the fraction of HPG-modified peptides (Arg145, Arg149, Arg505) (hpol κ [1]): > 50%
DNA damage (% DNA in tail) over control ([2]; 0.5 μM IAG-10 alone, 1 h): did not increase DNA damage over control
DNA damage (% DNA in tail) [2, 10]: did not increase further
polymerase activity in presence of compound (hpol κ [3]): only hpol κ was inhibited
mutation frequency, MMS-damaged DNA over undamaged control plasmid [4]: approximately twofold
mutation frequency, undamaged pSP189 plasmid [4]: did not change the mutation frequency
DNA damage (% DNA in tail) compared to control ([5]; 0.5 μM IAG-10 alone, 1 h): approximately twofold
DNA damage (% DNA in tail) [5, 10]: increased even further
polymerase activity in presence of compound (hpol κ [6]; 10 μM IAG-10, 25 nM hpol κ): only hpol κ activity was inhibited
inhibition of enzyme activity in the initial screen (hpol κ [6]; 40 μM compound, 1 nM hpol κ, 50 nM DNA, relative to DMSO control): greatest inhibitory action
IC50 (hpol κ [6]; IC50, 0.1 nM hpol κ, 0.5 nM DNA, 95% CI in parentheses): 0.72 µM
IC50 (hpol κ [6]; IC50, 0.2 nM hpol κ, 1 nM DNA, 95% CI in parentheses): 1.1 µM
IC50 (hpol κ [6]; IC50, 0.2 nM hpol κ, 2.5 nM DNA, 95% CI in parentheses): 1.4 µM
IC50 (hpol κ [6]; IC50, 0.5 nM hpol κ, 10 nM DNA, 95% CI in parentheses): 8.9 µM
IC50 (hpol κ [6]; IC50, 1 nM hpol κ, 25 nM DNA, 95% CI in parentheses): 8.9 µM
IC50 (hpol κ [6]; IC50, 1 nM hpol κ, 50 nM DNA, 100 μM dTTP, 1 mM MgCl2, 25 °C, mean n = 3): 7.2 µM
specificity for hpol κ over η (hpol κ [6]; initial reaction conditions (higher enzyme and DNA)): ~ 2 fold
specificity for hpol κ over η (hpol κ [6]; lower concentrations of enzyme and DNA): ~ 30 fold
polymerase activity in presence of compound (hRev1): only hpol κ was inhibited
polymerase activity in presence of compound (hpol ι): only hpol κ was inhibited
mutation frequency, control or MMS-damaged DNA [7]: did not alter the mutation frequency
polymerase activity in presence of compound [8]: only hpol κ activity was inhibited
colony formation ([9]; 0.5 μM IAG-10 alone): does not impair colony formation
colonies formed relative to untreated cells ([9]; 250 μM TMZ + 0.5 μM IAG-10 cotreatment, 1 h, 10 days culture): ~ 40%
